# This is a sample that favours compounds with a hit; in the whole collection about 2.2% have one here.
# RBBP9 inhibitor – human RBBP9 inhibitors, primary screen, biochemical, fluorescence polarization, FP-Rh probe, HTS. AID 1515, 2009. recombinant RBBP9. actives 0.2% (n = 220,000). Serine hydrolase RBBP9 (Homo sapiens), O75884. inhibition, % at 7.94 µM;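 active = inhibition above the campaign mean of all tested compounds plus 3 SD, cut at about 14% in these data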;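 note: plate controls were DMSO wells with RBBP9 for no effect and wells lacking RBBP9 protein for full effect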
#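 System: RBBP9 protein / Quantity: 2.5 µM RBBP9 dispensing solution, before mixing / Also added: Serine-hydrolase probe FP-Rh, 375 nM pre-mixing / Dosing: 7.94 µM single dose, 0.794% DMSO / Timing: enzyme-compound preincubation 30 min, then probe labeling 45 min, 25 °C / Signal: FP readout at 525/598 nm / Controls: DMSO-treated enzyme wells and wells lacking RBBP9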
# Mdm2 ligase inh – MDM2-luciferase reporter signal enhancers, primary screen, MDM2 E3 ligase inhibitor project, cell-based, luminescence, 1536-well; E3 ubiquitin-protein ligase Mdm2 (Homo sapiens), Q00987; cell-based MDM2 ubiquitination luciferase reporter, 2 h; 0 = plate control, 100 = twice control, blank-subtracted; signal enhancement, % at 5 µM; actives 0.11% (n = 210,000); AID 1230, 2008;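 active = signal enhancement of 30% or more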;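 note: luminescence tracks abundance of the self-degrading MDM2-luciferase fusion protein; higher signal means inhibition of MDM2 E3 ligase activity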
#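 Material: stable MDM2–luciferase fusion reporter cells / Quantity: 2000 cells/well / Dosing: single 5 µM compound dose, 0.2% final DMSO / Buffer or medium: DMEM / Schedule: 4 h cell settling then 2 h compound exposure, 37 °C / Detection: luminescence with SteadyLite reagent, 15 min at room temperature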
# Hsp70 act – Hsp70 transcriptional activators, primary screen, cell-based, HeLa, Hsp70 promoter luciferase, luminescence, 10 µM; HeLa Hsp70 promoter luciferase reporter; scaled: vehicle 0, proteasome-inhibitor control 100%; actives 0.04% (n = 200,000); activation, % at 10 µM;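 active = activation above the mean across all tested compounds plus 3 SD, cutoff set per campaign, cut at about 5.5% in these data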;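 note: 100% = MG132 at 30 µM as the positive control and 0% = DMSO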
# Wee1 stabilizer – Wee1 degradation inhibitors, primary screen, cell-based, HeLa, Wee1K328M-luciferase, luminescence; reporter increase, % at 5 µM; Wee1-like protein kinase (Homo sapiens), P30291; actives 1.2% (n = 220,000); HeLa Luc-Wee1K328M stability; 100% = proteasome inhibitor MG132 effect;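 active = activation above the mean of all tested compounds plus 3 SD, set per screening run, cut at about 8.8% in these data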;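 note: cells exposed to compound for 20 h before luminescence read; 0% = DMSO alone and 100% = MG132 at 30 µM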
# Target sequence (P30291 whole entry K328M): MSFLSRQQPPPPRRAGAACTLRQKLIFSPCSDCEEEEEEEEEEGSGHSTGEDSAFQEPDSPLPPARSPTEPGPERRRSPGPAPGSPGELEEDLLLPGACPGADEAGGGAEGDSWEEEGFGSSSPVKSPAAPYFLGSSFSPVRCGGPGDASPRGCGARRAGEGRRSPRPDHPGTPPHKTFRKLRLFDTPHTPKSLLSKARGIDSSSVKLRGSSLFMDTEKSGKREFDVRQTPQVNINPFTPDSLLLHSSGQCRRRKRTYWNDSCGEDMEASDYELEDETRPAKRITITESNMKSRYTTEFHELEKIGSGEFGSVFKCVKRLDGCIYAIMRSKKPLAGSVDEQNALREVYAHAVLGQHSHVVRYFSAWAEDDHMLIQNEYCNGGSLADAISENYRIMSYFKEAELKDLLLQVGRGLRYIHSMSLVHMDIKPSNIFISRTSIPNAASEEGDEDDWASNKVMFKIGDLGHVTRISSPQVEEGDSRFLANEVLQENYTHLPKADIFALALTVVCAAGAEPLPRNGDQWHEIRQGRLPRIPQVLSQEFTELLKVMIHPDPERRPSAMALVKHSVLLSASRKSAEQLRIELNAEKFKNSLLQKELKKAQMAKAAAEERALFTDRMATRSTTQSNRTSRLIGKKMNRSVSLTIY
# Ins promoter up – insulin promoter activators in MIN6 cells, imaging, high-content screening, mouse beta cells; actives 0.3% (n = 190,000); z-score at 5 µM; AID 1625, 2009; MIN6 insulin promoter-GFP reporter; hits give high values;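 active = z-score above 3 at 5 µM with at least 500 cells counted in the well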
# INS promoter inh – inhibitors of insulin promoter-driven GFP, primary screen, imaging, TRM-6 cells, eGFP reporter, cell count; reporter expression induced with tamoxifen; actives 0.9% (n = 130,000); inhibition, % at 2 µM; AID 1273, 2008;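 active = inhibition above the mean plus 3 SD, with well images judged a real hit on visual review, cut at about 60% in these data, passing the limit was not always enough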
# Active calls of the source: *; . = not tested or not shown.
SMILES,RBBP9 inhibitor,Mdm2 ligase inh,Hsp70 act,Wee1 stabilizer,Ins promoter up,INS promoter inh
O=C(c1cnn2c(C(F)F)cc(-c3ccccc3)nc12)N1CCCCC1c1cccnc1 (stereo not given),-5,-17,.,2,1.7,.
C=CCn1c(=NC(=O)c2cc(-c3cccs3)nc3ccccc23)sc2cc(S(N)(=O)=O)ccc21,-56,4,0,4,9*,-32
Cc1cc(NCCCN2CCOCC2)n2ncc(-c3ccccc3)c2n1,4,-4,1,11*,0.59,-13
CCn1c(N2CCN(S(=O)(=O)c3ccc(F)cc3)CC2)nc2ccccc21,0,8,0,3,.,.
CC1(C)Cc2c(c(-c3ccccc3Cl)[nH]c(=O)c2C#N)CO1,-9,-12,1,1,.,56
COCn1c(-c2ccc(OC)cc2)nc2ccccc21,-10,2,0,9.2*,0.07,92*
CCC(C)NC(=O)c1ccccc1NC(=O)COc1ccc(OC)cc1 (stereo not given),-4,-21,0,3,.,79*
C1=C(c2ccccc2)Nc2nnnn2C1,0,-8,0,-1,3.1*,23
COc1cccc(-n2nnc3c(=O)n(CC(=O)N4CCC(Cc5ccccc5)CC4)cnc32)c1,2,-2,0,1,-0.73,-36
CCOC(=O)C1C(c2ccc(OC)cc2)N(C)OC1(O)C(F)(F)F (stereo not given),-9,7,0,-2,-0.9,50
CC(=O)C1=C(C)OC(N)=C(C#N)C1c1ccncc1 (stereo not given),-4,-2,0,-3,0.06,-19
CCOC(=O)C1C(c2ccccc2)N(C)OC1(O)C(F)(F)F (stereo not given),-5,35*,0,-2,-0.29,-78
COc1ccc(OC)c(NC(=O)CN(Cc2ccccc2)S(C)(=O)=O)c1,-7,-4,0,1,0.03,-24
N#C/C(=C\c1ccccc1OCc1ccc(C(=O)O)cc1)C(=O)Nc1ccc(O)cc1,-5,-24,0,-1,0.18,0
CC(=O)NC1(C(=O)O)CCCC1,0,-14,.,4,0.78,.
COc1cccc(/C=N/NC(=O)CO/N=C(\C)c2cccs2)c1OC,7,-4,0,10*,0.94,-86
CCOC(=O)c1c(NC(=O)CCC(=O)N(CC)CC)sc2c1CC(C)(C)OC2,-1,3,.,1,0.61,.
O=C(N/N=C\C=C\c1ccc2c(c1)OCO2)C1COc2ccccc2O1 (stereo not given),-1,5,0,9.3*,0.45,-260
CCOc1ccccc1CNCc1ccc(F)cc1,-3,6,0,3,0.49,.
OC1(c2ccc3c(c2)OCO3)CCN(Cc2ccc(F)cc2)CC1,11,.,.,-2,-0.15,.
COc1ccc(OCC(=O)Nc2ccc3c(c2)nc(CCN2CCOCC2)n3C)cc1,-4,-2,0,9.1*,0.06,.
C=C(C)C1CC=C(C)/C(=N/NC(=O)c2ccc(NC(=O)CC)cc2)C1 (stereo not given),-9,.,0,3,0.81,-35
S=C(Nc1ccc2cn[nH]c2c1)Nc1ccccc1Cl,-2,9,1,2,0.71,64*
COCCNC(=O)Cn1cnc([N+](=O)[O-])n1,-6,-21,0,9.6*,-0.4,.
COc1cc(C2C(C#N)=C(N)OC3=C2C(=O)CC(C)(C)C3)cc([N+](=O)[O-])c1O (stereo not given),-5,-5,.,9.7*,0.36,.
CCN(CC)c1ccc(/C=N/NC(=O)c2ccccn2)cc1,-11,-39,.,9.5*,.,.
[O-][n+]1ccccc1SC/C=C/c1ccccc1,-5,-16,0,10*,-0.4,-127
O=C(O)CSc1nc2sc3c(c2c(=O)n1-c1ccccc1)CCC3,-8,-6,.,5,.,.

# Compound activity as filed in PubChem BioAssay.
